From ChEMBL document CHEMBL1641478, “Structural and biochemical study on the inhibitory activity of derivatives of 5-nitro-furan-2-carboxylic acid for RNase H function of HIV-1 reverse transcriptase” (Bioorg Med Chem, 2011)

Key:
[1] = Cytotoxicity against human 293T cells after 3 days by MTT assay; type: cell-based, HEK-293T; conditions: for CC50 at 72 h: 293T cells; for CC50: hek-293t, 72 h
Method in brief: (§1)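 Cells in RPMI-1640 with 10% FBS: MT-4 seeded at 4 × 10⁵/mL, 293T at 2 × 10⁵/mL. Compound final concentrations 100, 50, 25 and 12.5 µM, 1% DMSO final, plus an untreated control. Incubated 3 days at 37 °C in 5% CO₂. MTT added for 1 h, then solubilized overnight at 4 °C and read at OD570/690. CC50 derived only when viability fell below 50% at 100 µM.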

[2] = (§2) Cytotoxicity against human MT4 cells after 3 days by MTT assay; type: cell-based; conditions: MT4 cells; method in brief: as §1
[3] = target: Human immunodeficiency virus type 1 reverse transcriptase (Human immunodeficiency virus 1, UniProt Q72547); experiment: Inhibition RNase H activity of HIV1 reverse transcriptase expressed in Escherichia coli stain BL21(DE3)pLysS
Method in brief: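 His-tagged p66/p51 RT expressed in E. coli BL21(DE3)pLysS with 1 mM IPTG for 3 h. Substrate: 18-mer RNA labelled with 3′-FAM, annealed to complementary DNA carrying a 5′-BHQ quencher. Reaction used 100 ng RT at 37 °C, with cleavage followed in real time by fluorescence at 488 nm every 150 s. IC50 taken as the concentration halving the cleavage rate relative to control.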

MT4 = experiment: as §2; type: cell-based; conditions: mt4, 72 h; method in brief: as §1

| IC50 [3] | Structure (SMILES) | CC50 at 72 h [1] | CC50 at 72 h [2] | CC50 [1] | CC50 (MT4) |
| --- | --- | --- | --- | --- | --- |
| 0.9 µM | CC(C)(C)N(Cc1ccccc1)C(=O)COC(=O)c1ccc([N+](=O)[O-])o1 | > 100 µM | > 100 µM |  |  |
| 13.2 µM | CC(C)OC(=O)COC(=O)c1ccc([N+](=O)[O-])o1 | > 100 µM | > 100 µM |  |  |
| 18 µM | CC(C)(C)NC(=O)COC(=O)c1ccc([N+](=O)[O-])o1 | > 100 µM | > 100 µM |  |  |
| 5.8 µM | CCC(C)(C)NC(=O)COC(=O)c1ccc([N+](=O)[O-])o1 | > 100 µM | > 100 µM |  |  |
| 8.2 µM | CC(C)(NC(=O)COC(=O)c1ccc([N+](=O)[O-])o1)c1ccccc1 | > 100 µM | > 100 µM |  |  |
| 4.3 µM | CC(C)(Cc1ccccc1)NC(=O)COC(=O)c1ccc([N+](=O)[O-])o1 | > 100 µM | > 100 µM |  |  |
| 4.2 µM | O=C(COC(=O)c1ccc([N+](=O)[O-])o1)NCC1CCCO1 (stereo not given) | > 100 µM | > 100 µM |  |  |
| 14.2 µM | CC(C)(C)N(CCc1ccccc1)C(=O)COC(=O)c1ccc([N+](=O)[O-])o1 | 67 µM | > 100 µM |  |  |
| > 50 µM | CC(C)(C)N(CCCc1ccccc1)C(=O)COC(=O)c1ccc([N+](=O)[O-])o1 |  |  | Not Active | Not Active |
| > 50 µM | CC(C)(C)N(CCC(=O)c1ccccc1)C(=O)COC(=O)c1ccc([N+](=O)[O-])o1 |  |  | Not Active | Not Active |
| 6.9 µM | CC(C)(C)N(Cc1ccc([N+](=O)[O-])cc1)C(=O)COC(=O)c1ccc([N+](=O)[O-])o1 | > 100 µM | > 100 µM |  |  |
| 9.8 µM | CC(C)(C)N(Cc1cccc([N+](=O)[O-])c1)C(=O)COC(=O)c1ccc([N+](=O)[O-])o1 | 78 µM | > 100 µM |  |  |
| 8.7 µM | CC(=O)Oc1ccc(CN(C(=O)COC(=O)c2ccc([N+](=O)[O-])o2)C(C)(C)C)cc1 | > 100 µM | > 100 µM |  |  |
| 12.8 µM | CC(=O)Oc1ccccc1CN(C(=O)COC(=O)c1ccc([N+](=O)[O-])o1)C(C)(C)C | > 100 µM | > 100 µM |  |  |
| 7.5 µM | COc1ccc(CN(C(=O)COC(=O)c2ccc([N+](=O)[O-])o2)C(C)(C)C)cc1 | > 100 µM | > 100 µM |  |  |
| 8.5 µM | CC(C)(C)N(Cc1ccc(F)cc1)C(=O)COC(=O)c1ccc([N+](=O)[O-])o1 | > 100 µM | > 100 µM |  |  |

| IC50 [3] | Structure (SMILES) | CC50 at 72 h [1] | CC50 at 72 h [2] | CC50 [1] | CC50 (MT4) |
| --- | --- | --- | --- | --- | --- |
| 8 µM | CC(C)(C)N(Cc1ccc(C(F)(F)F)cc1)C(=O)COC(=O)c1ccc([N+](=O)[O-])o1 | 36 µM | 71 µM |  |  |
| 8.5 µM | CC(C)(C)N(Cc1cccc(C(F)(F)F)c1)C(=O)COC(=O)c1ccc([N+](=O)[O-])o1 | 68 µM | > 100 µM |  |  |
| 9 µM | CC(C)(C)N(Cc1ccccc1C(F)(F)F)C(=O)COC(=O)c1ccc([N+](=O)[O-])o1 | 65 µM | 95 µM |  |  |
| 6.8 µM | CC(C)(C)N(Cc1c(F)c(F)c(F)c(F)c1F)C(=O)COC(=O)c1ccc([N+](=O)[O-])o1 | 83 µM | > 100 µM |  |  |
| 7.1 µM | CC(=O)COC(=O)c1ccc([N+](=O)[O-])o1 | > 100 µM | > 100 µM |  |  |
| 21.9 µM | CC(C)(C)C(=O)COC(=O)c1ccc([N+](=O)[O-])o1 | > 100 µM | > 100 µM |  |  |
| > 50 µM | CC(C)(C)NC(=O)COC(=O)c1ccccc1[N+](=O)[O-] |  |  |  |  |
| > 50 µM | CC(C)(C)NC(=O)COC(=O)c1ccc(Br)o1 |  |  |  |  |
| > 50 µM | CC(C)(C)NC(=O)COC(=O)c1ccc(-c2ccccc2[N+](=O)[O-])o1 |  |  |  |  |
| > 50 µM | CC(C)(C)NC(=O)COC(=O)c1ccc(-c2cccc([N+](=O)[O-])c2)o1 |  |  |  |  |
| > 50 µM | CC(C)(C)NC(=O)COC(=O)c1ccc(-c2ccc([N+](=O)[O-])cc2)o1 |  |  |  |  |
| 5.7 µM | CC(C)(C)C(=O)COC(=O)c1ccc([N+](=O)[O-])s1 |  |  |  |  |
| > 50 µM | COC(=O)CNC(=O)c1ccc([N+](=O)[O-])o1 |  |  |  |  |
| > 50 µM | CCOC(=O)[C@H](C)NC(=O)c1ccc([N+](=O)[O-])o1 |  |  |  |  |
| > 50 µM | CCOC(=O)[C@H](CC(C)C)NC(=O)c1ccc([N+](=O)[O-])o1 |  |  |  |  |

Second part, the compound before the results:

| Structure (SMILES) | IC50 [3] | CC50 at 72 h [1] | CC50 at 72 h [2] | CC50 [1] | CC50 (MT4) |
| --- | --- | --- | --- | --- | --- |
| O=C(COC(=O)c1ccc([N+](=O)[O-])o1)NC1Cc2ccccc2C1 | 5.5 µM | > 100 µM | > 100 µM |  |  |
| O=C(COC(=O)c1ccc([N+](=O)[O-])o1)NC1CCc2ccccc21 (stereo not given) | 6.1 µM | > 100 µM | > 100 µM |  |  |
| O=C(COC(=O)c1ccc([N+](=O)[O-])o1)NC1CCCc2ccccc21 (stereo not given) | 4.3 µM | > 100 µM | > 100 µM |  |  |
| CC(C)(C)N(Cc1ccc(OCc2ccccc2)cc1)C(=O)COC(=O)c1ccc([N+](=O)[O-])o1 | > 50 µM |  |  | Not Active | Not Active |
| O=C(OCC(=O)N(Cc1ccccc1)CC1CCCO1)c1ccc([N+](=O)[O-])o1 (stereo not given) | 7.7 µM | > 100 µM | > 100 µM |  |  |
| O=C(OCC(=O)N(Cc1ccc(O)cc1)CC1CCCO1)c1ccc([N+](=O)[O-])o1 (stereo not given) | 5 µM | > 100 µM | > 100 µM |  |  |
| CC(C)(C)NC(=O)COC(=O)c1cccc([N+](=O)[O-])c1 | > 50 µM |  |  |  |  |
| CC(C)(C)NC(=O)COC(=O)c1ccc([N+](=O)[O-])cc1 | > 50 µM |  |  |  |  |
| CC(C)(C)N(Cc1ccccc1)C(=O)COC(=O)c1cc([N+](=O)[O-])cc([N+](=O)[O-])c1 | > 50 µM |  |  |  |  |
| CC(C)(C)N(Cc1ccccc1)C(=O)COC(=O)c1ccco1 | > 50 µM |  |  |  |  |
| CC(C)(C)NC(=O)COC(=O)c1ccc(C(=O)c2ccccc2)o1 | > 50 µM |  |  |  |  |
| CC(C)(C)NC(=O)COC(=O)c1ccno1 | > 50 µM |  |  |  |  |
| CC(C)(C)NC(=O)COC(=O)c1ccc([N+](=O)[O-])s1 | 2.8 µM | > 100 µM | > 100 µM |  |  |
| CCC(C)(C)NC(=O)COC(=O)c1ccc([N+](=O)[O-])s1 | 5.8 µM |  |  |  |  |
| CCC(C)(C)N(Cc1ccc([N+](=O)[O-])cc1)C(=O)COC(=O)c1ccc([N+](=O)[O-])s1 | 33.5 µM |  |  |  |  |
| CCC(C)(C)N(Cc1cccc([N+](=O)[O-])c1)C(=O)COC(=O)c1ccc([N+](=O)[O-])s1 | 25.8 µM |  |  |  |  |
| CC(=O)COC(=O)c1ccc([N+](=O)[O-])s1 | 9.5 µM |  |  |  |  |
| CCOC(=O)[C@H](Cc1ccccc1)NC(=O)c1ccc([N+](=O)[O-])o1 | > 50 µM |  |  |  |  |
| CCOC(=O)[C@H](Cc1ccc(O)cc1)NC(=O)c1ccc([N+](=O)[O-])o1 | > 50 µM |  |  |  |  |
| CCOC(=O)[C@@H](NC(=O)c1ccc([N+](=O)[O-])o1)c1ccccc1 | > 50 µM |  |  |  |  |
| O=C(OCCc1ccc([N+](=O)[O-])cc1)c1ccc([N+](=O)[O-])o1 | 2.1 µM | 36 µM | 28 µM |  |  |
| CN(OC(=O)c1ccc([N+](=O)[O-])o1)C(=O)c1ccc([N+](=O)[O-])o1 | 2.7 µM | > 100 µM | 86 µM |  |  |
